Calls of active or inactive are those of the source. No cut-off for these calls is given here.
What was measured:
[1] = target: T1, Prostaglandin D2 receptor 2 (Homo sapiens, UniProt Q9Y5Y4); test: Displacement of [3H]PGD2 from human CRTH2 receptor expressed in CHO cells; type: cell-based
T1 sequence (Q9Y5Y4 whole entry): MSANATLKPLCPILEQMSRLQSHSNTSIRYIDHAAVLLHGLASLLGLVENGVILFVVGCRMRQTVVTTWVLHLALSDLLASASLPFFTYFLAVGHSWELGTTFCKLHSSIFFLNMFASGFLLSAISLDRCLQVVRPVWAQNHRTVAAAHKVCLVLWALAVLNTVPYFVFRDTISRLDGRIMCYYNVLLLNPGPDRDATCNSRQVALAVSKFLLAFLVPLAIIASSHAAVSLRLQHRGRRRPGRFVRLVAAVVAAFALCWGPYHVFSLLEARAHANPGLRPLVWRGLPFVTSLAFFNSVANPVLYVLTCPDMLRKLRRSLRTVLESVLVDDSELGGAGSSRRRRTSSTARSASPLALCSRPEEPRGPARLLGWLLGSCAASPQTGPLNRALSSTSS
Method in brief: (§1)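 Scintillation proximity competition assay: 2–5 µg human or mouse CRTH2 membranes (nitrogen-cavitation, differential centrifugation) with WGA-SPA beads and 1.5 nM [3H]PGD2 in 10 mM HEPES/KOH pH 7.4, 10 mM MnCl2, protease inhibitors, 1% Me2SO, 90 min shaking at room temperature. Nonspecific binding with 1 µM PGD2. Ki by Cheng–Prusoff, mean of ≥3 independent experiments.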

[2] = target: T2, Prostaglandin D2 receptor 2 (Mus musculus, UniProt Q9Z2J6); test: Displacement of [3H]PGD2 from mouse CRTH2 receptor expressed in HEK293 cells; type: cell-based; method in brief: as §1
T2 sequence (Q9Z2J6 whole entry): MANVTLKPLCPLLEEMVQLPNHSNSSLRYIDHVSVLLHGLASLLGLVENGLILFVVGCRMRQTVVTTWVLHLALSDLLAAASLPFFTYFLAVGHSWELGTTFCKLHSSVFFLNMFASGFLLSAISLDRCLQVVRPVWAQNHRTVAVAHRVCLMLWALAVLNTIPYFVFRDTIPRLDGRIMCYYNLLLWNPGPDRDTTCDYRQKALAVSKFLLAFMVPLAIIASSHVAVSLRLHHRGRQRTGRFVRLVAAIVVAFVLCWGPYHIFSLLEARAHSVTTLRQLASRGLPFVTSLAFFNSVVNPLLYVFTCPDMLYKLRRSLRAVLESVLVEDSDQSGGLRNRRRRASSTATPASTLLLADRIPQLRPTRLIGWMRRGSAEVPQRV

[3] = target: T1, Prostaglandin D2 receptor 2; test: Antagonist activity at human CRTH2 receptor expressed in CHO cell membrane by [35S]GTP-gamma-S binding assay; type: functional, cell membranes
Method in brief: (§2)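 [35S]GTPγS binding at 30 °C on 10 µg human CRTH2 membranes in 20 mM HEPES/KOH pH 7.4, 10 mM MgCl2, 10 µg/mL saponin, 3 µM GDP, 150 mM NaCl, 2% Me2SO. PGD2 preincubation 10 min (antagonist mode: 80 nM PGD2), then 0.15 nM [35S]GTPγS for 30 min. Nonspecific binding with 10 µM GTPγS; stopped by centrifugation, scintillation counting.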

[4] = Intrinsic clearance per mg of protein in human liver microsomes at 3 uM; type: ADME, Microsome
Method in brief: (§3)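 Rat or human liver microsomes (0.5 mg/mL final) in 0.1 M phosphate pH 7.4 with 3 µM compound (1% DMSO), preincubated at 37 °C, started with 1 mM NADPH. Quenched with cold acetonitrile at 0, 15, 30, 45 min; LC/MS-MS of compound disappearance gives intrinsic clearance.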

[5] = Intrinsic clearance per mg of protein in rat liver microsomes at 3 uM; type: ADME, Microsome; method in brief: as §3
[6] = Lipophilicity, log D of the compound; type: physicochemical; settings: octanol/water
[7] = target: T3, Prostaglandin D2 receptor (Homo sapiens, UniProt Q13258); test: Inhibition of prostaglandin D2 receptor
T3 sequence (Q13258 whole entry): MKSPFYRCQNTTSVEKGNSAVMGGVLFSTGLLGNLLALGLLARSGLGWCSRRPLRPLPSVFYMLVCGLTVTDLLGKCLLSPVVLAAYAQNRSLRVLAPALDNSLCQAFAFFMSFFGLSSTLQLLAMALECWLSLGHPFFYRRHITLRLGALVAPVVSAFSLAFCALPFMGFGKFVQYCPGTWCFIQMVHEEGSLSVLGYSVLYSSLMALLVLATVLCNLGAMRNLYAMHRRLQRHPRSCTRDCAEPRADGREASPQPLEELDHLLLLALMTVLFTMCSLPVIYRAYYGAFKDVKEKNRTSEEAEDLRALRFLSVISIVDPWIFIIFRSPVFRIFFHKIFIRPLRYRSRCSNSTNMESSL

[8] = target: Prostaglandin E2 receptor EP2 subtype (Homo sapiens, UniProt P43116); test: Inhibition of prostanoid EP2 receptor
[9] = Inhibition of prostanoid EP3 receptor
[10] = Inhibition of prostanoid EP4 receptor
[11] = Inhibition of prostanoid FP receptor
[12] = Apparent permeability across human Caco-2 cell membrane at 10 uM; type: ADME, cell-based
Method in brief: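 Caco-2 monolayers grown 21 days on Transwell filters; TEER above 800 ohm·cm² required. 10 µM test compound in HBSS added apically (A to B) or basolaterally (B to A), 2 h at 37 °C. Both compartments sampled, analysed by LC/MS-MS.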

[13] = AUC (0 to last t) in rat at 1 mg/kg, iv; type: ADME, organism-based; set-up: time 0 - last, dose 1 mg/kg, route intravenous; settings: plasma
Method in brief: (§4)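 Male Sprague–Dawley or Janvier rats, three per route, dosed by oral gavage or iv bolus. Serial blood drawn through an indwelling carotid catheter up to 24 h post dose. Plasma pooled by time point, analysed by LC-MS/MS; non-compartmental analysis.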

[14] = AUC (0 to last t) in rat at 5 mg/kg, po; type: ADME, organism-based; set-up: time 0 - last, dose 5 mg/kg, route oral; settings: plasma; method in brief: as §4
[15] = AUC (0 to last t) in Beagle dog at 1 mg/kg, iv; type: ADME, organism-based, Canis lupus familiaris; set-up: time 0 - last, dose 1 mg/kg, route intravenous; settings: plasma
Method in brief: (§5)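 Three male beagle dogs, crossover design; 1 mg/kg given as a solution, iv bolus and oral gavage. Serial blood sampled up to 48 h post dose. Individual plasma samples analysed by LC-MS/MS; PK parameters derived by non-compartmental analysis.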

[16] = AUC (0 to last t) in Beagle dog at 1 mg/kg, po; type: ADME, organism-based, Canis lupus familiaris; set-up: time 0 - last, dose 1 mg/kg, route oral; settings: plasma; method in brief: as §5
[17] = Oral bioavailability in rat at 5 mg/kg; type: ADME, organism-based; settings: in vivo; method in brief: as §4
[18] = Oral bioavailability in Beagle dog at 1 mg/kg; type: ADME, organism-based, Canis lupus familiaris; settings: in vivo; method in brief: as §5
[19] = Cmax in rat at 1 mg/kg, iv; type: ADME, organism-based; set-up: dose 1 mg/kg, route intravenous; settings: in vivo; method in brief: as §4
[20] = Cmax in rat at 5 mg/kg, po; type: ADME, organism-based; set-up: dose 5 mg/kg, route oral; settings: in vivo; method in brief: as §4
[21] = Cmax in Beagle dog at 1 mg/kg, iv; type: ADME, organism-based, Canis lupus familiaris; set-up: dose 1 mg/kg, route intravenous; settings: in vivo; method in brief: as §5
[22] = Tmax in rat at 1 mg/kg, iv; type: ADME, organism-based; set-up: dose 1 mg/kg, route intravenous; settings: in vivo; method in brief: as §4
[23] = Tmax in rat at 5 mg/kg, po; type: ADME, organism-based; set-up: dose 5 mg/kg, route oral; settings: in vivo; method in brief: as §4
[24] = Tmax in Beagle dog at 1 mg/kg, iv; type: ADME, organism-based, Canis lupus familiaris; set-up: dose 1 mg/kg, route intravenous; settings: in vivo; method in brief: as §5
[25] = Half life in rat at 1 mg/kg, iv; type: ADME, organism-based; set-up: dose 1 mg/kg, route intravenous; settings: in vivo; method in brief: as §4
[26] = Half life in rat at 5 mg/kg, po; type: ADME, organism-based; set-up: dose 5 mg/kg, route oral; settings: in vivo; method in brief: as §4
[27] = Half life in Beagle dog at 1 mg/kg, iv; type: ADME, organism-based, Canis lupus familiaris; set-up: dose 1 mg/kg, route intravenous; settings: in vivo; method in brief: as §5
[28] = Clearance in rat at 1 mg/kg, iv; type: ADME, organism-based; set-up: dose 1 mg/kg, route intravenous; settings: in vivo; method in brief: as §4
[29] = Clearance in Beagle dog at 1 mg/kg, iv; type: ADME, organism-based, Canis lupus familiaris; set-up: dose 1 mg/kg, route intravenous; settings: in vivo; method in brief: as §5
[30] = Volume of distribution at steady state in rat at 1 mg/kg, iv; type: ADME, organism-based; set-up: dose 1 mg/kg, route intravenous; settings: in vivo, read-out: Vdss; method in brief: as §4
[31] = Volume of distribution at steady state in Beagle dog at 1 mg/kg, iv; type: ADME, organism-based, Canis lupus familiaris; set-up: dose 1 mg/kg, route intravenous; settings: in vivo, read-out: Vdss; method in brief: as §5
[32] = Cmax in Beagle dog at 1 mg/kg, po; settings: in vivo
[33] = Tmax in Beagle dog at 1 mg/kg, po; settings: in vivo
[34] = target: T4, Prostaglandin D2 receptor 2 (Homo sapiens) (UniProt Q9Y5Y4); test: Inverse agonistic activity at human CRTH2 receptor expressed in CHO cell membrane by [35S]GTP-gamma-S binding assay; type: functional, cell membranes; method in brief: as §2
T4 sequence (whole entry): T1 sequence (Q9Y5Y4 whole entry)

Prostaglandin E2 receptor EP2 subtype, sequence (P43116 whole entry): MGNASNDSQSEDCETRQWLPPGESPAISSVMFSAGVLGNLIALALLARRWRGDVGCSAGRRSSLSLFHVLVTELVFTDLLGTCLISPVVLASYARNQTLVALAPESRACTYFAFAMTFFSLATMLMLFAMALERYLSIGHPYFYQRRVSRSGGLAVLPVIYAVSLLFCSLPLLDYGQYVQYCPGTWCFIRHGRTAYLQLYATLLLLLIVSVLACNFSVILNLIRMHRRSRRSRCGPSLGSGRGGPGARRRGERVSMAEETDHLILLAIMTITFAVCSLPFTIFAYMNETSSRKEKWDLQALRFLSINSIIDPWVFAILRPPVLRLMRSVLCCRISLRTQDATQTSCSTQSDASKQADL

| Ki [1] [µM] | Ki [2] [µM] | IC50 [3] [µM] | microsomal CLint at 3 µM [4] [µL/min/mg] | microsomal CLint at 3 µM [5] [µL/min/mg] | logD [6] | IC50 [7] [µM] | IC50 [8] [µM] | IC50 [9] [µM] | IC50 [10] [µM] | IC50 [11] [µM] | Papp at 10 µM [12] [nm/s] | AUC(0-t) [13] [µg·h/mL] | AUC(0-t) [14] [µg·h/mL] | bioavailability [17] [%] | Cmax [19] [µg/mL] | Cmax [20] [µg/mL] | Tmax [22] [h] | Tmax [23] [h] | half-life [25] [h] | SMILES | further results |
| --- | --- | --- | --- | --- | --- | --- | --- | --- | --- | --- | --- | --- | --- | --- | --- | --- | --- | --- | --- | --- | --- |
| 0.023 | 0.033 | 0.107 | 3 | 8 | -0.4 | > 30 | > 30 | > 30 | > 30 | > 30 | – | – | – | – | – | – | – | – | – | O=C(O)CN1C(=O)[C@@]2(CC(=O)N(Cc3cccc(Cl)c3)C2=O)c2cc(Cl)ccc21 | – |
| 0.0053 | 0.005 | 0.066 | 5 | 19 | -0.5 | > 30 | > 30 | > 30 | > 30 | > 30 | 264 | 1.18 | 1.91 | 32 | 1.7 | 0.163 | 0 | 1.5 | 13 | O=C(O)CN1C(=O)[C@@]2(CC(=O)N(Cc3cc(Cl)ccc3F)C2=O)c2cc(Cl)ccc21 | AUC(0-t) [15]: 0.637 µg·h/mL; AUC(0-t) [16]: 0.339 µg·h/mL; bioavailability [18]: 52%; Cmax [21]: 1.95 µg/mL; Tmax [24]: 0 h; half-life [26]: 5.4 h; half-life [27]: 3 h; clearance [28]: 0.7 L/h/kg; clearance [29]: 2 L/h/kg; Vd [30]: 7 L/kg; Vd [31]: 5 L/kg; Cmax [32]: 0.0688 µg/mL; Tmax [33]: 2.67 h |
| 0.0038 | – | 0.019 | – | – | -0.3 | – | – | – | – | – | 21 | 0.247 | 0.00201 | 0.2 | 1.97 | 0.006 | 0 | 0.25 | 0.1 | Cc1noc(-c2ccccc2)c1CN1CC2(CC1=O)C(=O)N(CC(=O)O)c1ccc(Cl)cc12 (stereo not given) | clearance [28]: 4 L/h/kg; Vd [30]: 0.4 L/kg |
| 1.54 | – | – | – | – | – | – | – | – | – | – | – | – | – | – | – | – | – | – | – | O=C1CC2(C(=O)N1Cc1ccccc1)C(=O)N(Cc1nnn[nH]1)c1ccc(Cl)cc12 (stereo not given) | Activity [34]: Active |
